Key:
[1] = test system: patients treated with single agent panobinostat; settings: cited from earlier work
[2] = test system: patients with relapsed hematologic malignancies; assay: Phase 1 dose escalation trial of single-agent AR-42: safety and tolerability; assay type: in vivo, human
QTc measurement = assay type: in vivo, human
[3] = test system: patients with relapsed MM; assay: Response assessment, multiple myeloma patients; assay type: in vivo, human
In short: (§1)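 Open-label, single-centre, first-in-human 3+3 dose-escalation trial. Adults with relapsed or refractory CLL, Hodgkin or non-Hodgkin lymphoma (WHO 2008) or MM (IMWG criteria) had to have had at least one prior therapy; MM patients had prior immunomodulatory agent and proteasome inhibitor. Test compound was given orally Mon/Wed/Fri for three weeks of each 28-day cycle at 20, 40, 50 or 70 mg, until unacceptable toxicity or progression.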

[4] = test system: patients with relapsed lymphoma; assay: Response assessment, lymphoma patients; assay type: in vivo, human
In short: as §1

[5] = test system: patients with relapsed hematologic malignancies; assay: Response assessment, all 27 patients; assay type: in vivo, human; settings: 95% CI: 53.7 – 88.8
In short: as §1

soluble CD44 (sCD44) = assay: ELISA for soluble CD44 in serum of MM patients; assay type: in vivo, human
In short: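 Serum from relapsed multiple myeloma patients was collected at baseline before dosing and on cycle 1 day 15. Soluble human CD44 was measured by ELISA following the kit manufacturer's protocol. Patients took the oral HDAC inhibitor Monday, Wednesday and Friday for three weeks, then one week off, in 28-day cycles.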

[6] = Pharmacokinetic analysis of AR-42 in patient plasma; assay type: in vivo, human
[7] = test system: MM cell lines (U266, H929, RPMI 8226, ARH-77, and IM-9); settings: MM cell lines and primary MM cells; cited from earlier work
[8] = between the 20 and 40 mg dose levels
[9] = between the 40 and 50 mg dose levels

Cc1[nH]c2ccccc2c1CCNCc1ccc(/C=C/C(=O)NO)cc1 [panobinostat]
patients with fatigue [1]: 47.4%

AR-42
dose-limiting toxicities (DLTs) ([2]; in vivo): no DLTs were evident | grade 3 or 4 fatigue ([2]; in vivo): no patient suffered grade 3 or 4 fatigue | patients requiring hospitalization ([2]; in vivo): seven | patients requiring temporary holds of study treatment ([2]; in vivo): seven | patients with SAEs possibly, probably, or likely related to AR-42 ([2]; in vivo): five | patients with neutropenia (grade 1 – 3) ([2]; in vivo): 11 patients | patients with neutropenia (grade 1 – 4) ([2]; in vivo): 12 patients | maximum tolerated dose (MTD) ([2]; oral, three times weekly (M-W-F) for three weeks of a 28-day cycle): 40 mg | QTc prolongation, highest grade (QTc measurement; all 27 patients, not associated with cardiac events or dose reductions): ≤ 1 grade | mean maximum QTc change (QTc measurement; all patients, range 10 – 60, standard deviation 14.5): 27.4 | Cycles of Treatment ([3]; MM patient ID 1, 20 mg (1a)): 1 cycles | Cycles of Treatment ([3]; MM patient ID 4, 40 mg (2a)): 3 cycles | Cycles of Treatment ([3]; MM patient ID 5, 40 mg (2a)): 18 cycles | Cycles of Treatment ([3]; MM patient ID 6, 40 mg (2a)): 3 cycles | Cycles of Treatment ([3]; MM patient ID 7, 40 mg (1b)): 3 cycles | Cycles of Treatment ([3]; MM patient ID 8, 40 mg (1b)): 1 cycles | Cycles of Treatment ([3]; MM patient ID 10, 50 mg (2b)): 1 cycles | Cycles of Treatment ([3]; MM patient ID 11, 50 mg (2b)): 1 cycles | Cycles of Treatment ([3]; MM patient ID 12, 50 mg (2b)): 1 cycles | Cycles of Treatment ([3]; MM patient ID 13, 50 mg (2b)): 3 cycles | Cycles of Treatment ([3]; MM patient ID 17, 70 mg (3b)): 5 cycles | Cycles of Treatment ([3]; MM patient ID 20, 40 mg (4b)): 2 cycles | Cycles of Treatment ([3]; MM patient ID 21, 40 mg (4b)): 1 cycles | Cycles of Treatment ([3]; MM patient ID 22, 40 mg (4b)): 2 cycles | Cycles of Treatment ([3]; MM patient ID 25, 40 mg (4b)): 2 cycles | Cycles of Treatment ([3]; MM patient ID 26, 40 mg (4b)): 1 cycles | Cycles of Treatment ([3]; MM patient ID 27, 40 mg (4b)): 3 cycles | duration of disease control, one patient with MM ([3]; human, in vivo): 19 months | MM patients who progressed during the first cycle ([3]; of 17 MM patients): four | duration of disease control, one patient with mantle cell lymphoma ([4]; ongoing): 27 months | best response in patients with relapsed lymphoma ([4]; ten patients): stable disease | patients with stable disease for between 1 and 3 cycles [5]: 20 of 27 | reduction of sCD44, mean difference (soluble CD44 (sCD44); 10 MM patients, 95% CI: 3.19–32.72, paired t-test, p=0.0022): 17.95 | MM patients with decreased sCD44 levels (soluble CD44 (sCD44); baseline vs cycle 1 day 15): nine | MM patients in whom CD44 decreased more than 20% by day 15 (soluble CD44 (sCD44); cycle 1 day 15): four | peak concentration (geometric mean, %CV) ([6]; 20 mg oral, day 19, plasma): 0.335 (65.6) μM | peak concentration (geometric mean, %CV) ([6]; 20 mg oral, day one, plasma): 0.383 (56.2) μM | peak concentration (geometric mean, %CV) ([6]; 40 mg oral, day 19, plasma): 0.830 (27.9) μM | peak concentration (geometric mean, %CV) ([6]; 40 mg oral, day one, plasma): 0.794 (23.8) μM | peak concentration (geometric mean, %CV) ([6]; 50 mg oral, day one, plasma): 1.60 (37.5) μM | fold increase in mean day one AUC0-∞ [6, 8]: 1.9 fold | fold increase in mean day one Cmax [6, 8]: 2.1 fold | fold increase in mean day one AUC0-∞ [6, 9]: 1.7 fold | fold increase in mean day one Cmax [6, 9]: 2.0 fold | potency in comparison to vorinostat [7]: four- to seven-fold more potent

Reference: article PMC5489371 (Leukemia & lymphoma, 2017)
